Source: ChEMBL document CHEMBL4390662, “Design, synthesis and biological evaluation of novel α-acyloxy carboxamides via Passerini reaction as caspase 3/7 activators” (Eur J Med Chem, 2019)
Calls of active or inactive are those of the source. No cut-off for these calls is given here.

Legend:
WI-38 = experiment: Cytotoxicity against human WI38 cells assessed as cell growth inhibition incubated for 72 hrs by MTT assay; type: cell-based; details: for IC50: Homo sapiens, WI-38, 72 h; for EC100: human, wi-38, 72 h
Method in brief: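 Wi-38 fibroblasts grown in DMEM with 10% FBS and seeded at 5×10^3 per well. Attachment 24 h, then serial concentrations for 72 h at 37°C, 5% CO2. MTT stock (5 mg/mL) added for 3 h at 37°C, DMSO solubilization, absorbance at 570 nm. IC50 estimated.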

MCF7 [1] = experiment: Cytotoxicity against human MCF7 cells assessed as cell growth inhibition incubated for 72 hrs by MTT assay; type: functional, cell-based; details: MCF7, 72 h
Method in brief: (§1)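 Cells grown in RPMI-1640 with 10% FBS and seeded at 5×10^3 per well. After 24 h, serial concentrations given for 72 h at 37°C, 5% CO2. Then 5 mg/mL MTT stock added for 3 h, formazan dissolved in DMSO, A570 read. IC50 calculated from the curves.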

HepG2 [2] = experiment: Cytotoxicity against human HepG2 cells assessed as cell growth inhibition incubated for 72 hrs by MTT assay; type: functional, cell-based; details: HepG2, 72 h; method in brief: as §1
MCF7 [3] = experiment: Potency index, ratio of doxorubicin IC50 to test compound IC50 against human MCF7 cells; type: functional
[4] = Selectivity index, ratio of IC50 for human WI38 cells to IC50 for human MCF7 cells; type: toxicity; details: WI38 cells versus MCF7 cells, read-out: Ratio IC50
Method in brief: (§2)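 SI calculated as IC50 on normal Wi-38 fibroblasts divided by IC50 on the cancer cell line. Both came from 72 h MTT assays.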

[5] = Selectivity index, ratio of IC50 for human WI38 cells to IC50 for mouse NFS60 cells; method in brief: as §2
[6] = Selectivity index, ratio of IC50 for human WI38 cells to IC50 for human HepG2 cells; type: toxicity; details: WI38 cells versus HepG2 cells, read-out: Ratio IC50; method in brief: as §2
MCF7 [7] = experiment: Induction of apoptosis in human MCF7 cells assessed as induction of cell shrinkage by phase contrast inverted fluorescence microscopy; type: functional, cell-based
HepG2 [8] = experiment: Induction of apoptosis in human HepG2 cells assessed as induction of cell shrinkage by phase contrast inverted fluorescence microscopy; type: functional, cell-based
MCF7 [9] = experiment: Induction of apoptosis in human MCF7 cells assessed as late apoptotic cells at IC50 incubated for 72 hrs by annexin V/propidium iodide staining based flow cytometry (reference value: 0.01 +/- 0.001%); type: functional
MCF7 [10] = experiment: Induction of apoptosis in human MCF7 cells assessed as early apoptotic cells at IC50 incubated for 72 hrs by annexin V/propidium iodide staining based flow cytometry (reference value: 0.47 +/- 0.01%); type: functional
MCF7 [11] = experiment: Induction of apoptosis in human MCF7 cells assessed as total apoptotic cells at IC50 incubated for 72 hrs by annexin V/propidium iodide staining based flow cytometry (reference value: 0.48 +/- 0.01%); type: functional
NFS-60 [12] = experiment: Induction of apoptosis in mouse NFS60 cells assessed as early apoptotic cells at IC50 incubated for 72 hrs by annexin V/propidium iodide staining based flow cytometry (reference value: 0.02 +/- 0.01%); type: functional
NFS-60 [13] = experiment: Induction of apoptosis in mouse NFS60 cells assessed as total apoptotic cells at IC50 incubated for 72 hrs by annexin V/propidium iodide staining based flow cytometry (reference value: 0.495 +/- 0.01%); type: functional
HepG2 [14] = experiment: Induction of apoptosis in human HepG2 cells assessed as late apoptotic cells at IC50 incubated for 72 hrs by annexin V/propidium iodide staining based flow cytometry (reference value: 0.1 +/- 0.001%); type: functional
MCF7 [15] = experiment: Induction of apoptosis in human MCF7 cells assessed as caspase 3/7 activity using DEVD aminoluciferin as substrate at IC50 after 24 hrs […] relative to control; type: functional
Method in brief: (§3)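 Caspase 3/7 activation measured with Caspase-Glo 3/7 kit using a luminogenic caspase-cleavable substrate. […] Reported as percent activation, mean ± SEM.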

NFS-60 [16] = experiment: Induction of apoptosis in mouse NFS60 cells assessed as caspase 3/7 activity using DEVD aminoluciferin as substrate at IC50 after 24 hrs […] relative to control; type: functional; method in brief: as §3
HepG2 [17] = experiment: Induction of apoptosis in human HepG2 cells assessed as caspase 3/7 activity using DEVD aminoluciferin as substrate at IC50 after 24 hrs by fluorescence assay relative to control; type: functional; method in brief: as §3
MCF7 [18] = experiment: Induction of caspase-independent apoptosis in human MCF7 cells assessed as AIF1 release level using tetramethylbenzidine as substrate incubated for 1 hr by ELISA (reference value: 2.28 +/- 0.06 ng/ml); type: functional
Method in brief: (§4)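 Extracts of untreated and treated cells added to anti-AIF1-coated wells. Incubated 1 h with HRP-conjugated antibody, washed, then TMB substrate added. Reaction stopped after 10 min and read at 450 nm. AIF1 reported in ng/mL, mean ± SEM.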

NFS-60 [19] = experiment: Induction of caspase-independent apoptosis in mouse NFS60 cells assessed as AIF1 release level using tetramethylbenzidine as substrate incubated for 1 hr by ELISA (reference value: 2.37 +/- 0.035 ng/ml); type: functional; method in brief: as §4
HepG2 [20] = experiment: Induction of caspase-independent apoptosis in human HepG2 cells assessed as AIF1 release level using tetramethylbenzidine as substrate incubated for 1 hr by ELISA (reference value: 1.18 +/- 0.06 ng/ml); type: functional; method in brief: as §4
NFS-60 [21] = experiment: Induction of apoptosis in mouse NFS60 cells assessed as induction of cell shape loss by phase contrast inverted fluorescence microscopy; type: functional, cell-based
HepG2 [22] = experiment: Induction of apoptosis in human HepG2 cells assessed as induction of cell shape loss by phase contrast inverted fluorescence microscopy; type: functional, cell-based
MCF7 [23] = experiment: Induction of apoptosis in human MCF7 cells assessed as viable cells level at IC50 incubated for 72 hrs by annexin V/propidium iodide staining based flow cytometry (reference value: 99.5%); type: functional
MCF7 [24] = experiment: Induction of apoptosis in human MCF7 cells assessed as early apoptotic cells level at IC50 incubated for 72 hrs by annexin V/propidium iodide staining based flow cytometry (reference value: 0.01%); type: functional
MCF7 [25] = experiment: Induction of apoptosis in human MCF7 cells assessed as late apoptotic cells level at IC50 incubated for 72 hrs by annexin V/propidium iodide staining based flow cytometry (reference value: 0.01%); type: functional
NFS-60 [26] = experiment: Induction of apoptosis in mouse NFS60 cells assessed as viable cells level at IC50 incubated for 72 hrs by annexin V/propidium iodide staining based flow cytometry (reference value: 99.52%); type: functional
HepG2 [27] = experiment: Induction of apoptosis in human HepG2 cells assessed as viable cells level at IC50 incubated for 72 hrs by annexin V/propidium iodide staining based flow cytometry (reference value: 98.97%); type: functional
HepG2 [28] = experiment: Induction of apoptosis in human HepG2 cells assessed as early apoptotic cells level at IC50 incubated for 72 hrs by annexin V/propidium iodide staining based flow cytometry (reference value: 0.05%); type: functional
HepG2 [29] = experiment: Induction of apoptosis in human HepG2 cells assessed as necrotic cells level at IC50 incubated for 72 hrs by annexin V/propidium iodide staining based flow cytometry (reference value: 0.87%); type: functional
NFS-60 [30] = experiment: Induction of apoptosis in mouse NFS60 cells assessed as late apoptotic cells at IC50 incubated for 72 hrs by annexin V/propidium iodide staining based flow cytometry (reference value: 0.015 +/- 0.01%)

| SMILES | IC50 (WI-38) | EC100 (WI-38) | IC50 (MCF7 [1]) | IC50 (HepG2 [2]) | Ratio IC50 (MCF7 [3]) | selectivity ratio [4] | Ratio IC50 [5] | selectivity ratio [6] | Activity (MCF7 [7]) | Activity (HepG2 [8]) | Activity (MCF7 [9]) | Activity (MCF7 [10]) | Activity (MCF7 [11]) | Activity (NFS-60 [12]) | Activity (NFS-60 [13]) | Activity (HepG2 [14]) | Activity (MCF7 [15]) | Activity (NFS-60 [16]) | Activity (HepG2 [17]) | Activity (MCF7 [18]) | further results |
| --- | --- | --- | --- | --- | --- | --- | --- | --- | --- | --- | --- | --- | --- | --- | --- | --- | --- | --- | --- | --- | --- |
| O=C(OC1(C(=O)Nc2ccc([N+](=O)[O-])cc2)CCCCC1)C(O)c1ccccc1 (stereo unspecified) | 84.4 nM | 0.0507 µM | 5.01 nM | 7.7 nM | 2 - 4 | 16.8 | 10.82 | 11 | Active | Active | 30.785% | 22.345% | 53.129% | 21.04% | 44.185% | 42.85% | 55.04% | 52.835% | 53.64% | 2.36 ng/mL | Activity (NFS-60 [19]): 2.47 ng/mL; Activity (HepG2 [20]): 1.305 ng/mL; Activity (NFS-60 [21]): Active; Activity (HepG2 [22]): Active; Activity (MCF7 [23]): 43.92%; Activity (MCF7 [24]): 3.76%; Activity (MCF7 [25]): 28.9%; Activity (NFS-60 [26]): 53.25%; Activity (HepG2 [27]): 47.87%; Activity (HepG2 [28]): 3.14%; Activity (HepG2 [29]): 7.11%; Activity (NFS-60 [30]): 23.645% |
| O=C(Cc1ccccc1)OC1(C(=O)Nc2ccc([N+](=O)[O-])cc2)CCCCC1 | 43.9 nM | 0.032 µM | 7.7 nM | 14.2 nM | 2 - 4 | 5.7 | 5.419 | 3.09 | Active | Active | 22.09% | 11.885% | 33.98% | 13.64% | 34.129% | 27.77% | 43.04% | 45.41% | 47.64% | 2.33 ng/mL | Activity (NFS-60 [19]): 2.41 ng/mL; Activity (HepG2 [20]): 1.23 ng/mL; Activity (NFS-60 [21]): Active; Activity (HepG2 [22]): Active; Activity (MCF7 [23]): 59.23%; Activity (MCF7 [24]): 7.06%; Activity (MCF7 [25]): 20.57%; Activity (NFS-60 [26]): 61.34%; Activity (HepG2 [27]): 63.53%; Activity (HepG2 [28]): 2.74%; Activity (HepG2 [29]): 7.13%; Activity (NFS-60 [30]): 20.09% |
| O=C(OC1(C(=O)Nc2ccc([N+](=O)[O-])cc2)CCCCC1)c1ccc([N+](=O)[O-])cc1 | 761 nM | 0.149 µM | 8.7 nM | 14.1 nM | 2 - 4 | 87.5 | 98.831 | 54 | Active | Active | 20.439% | 24.065% | 44.505% | 22.83% | 41.795% | 23.385% | 50.94% | 49.59% | 50.68% | 2.34 ng/mL | Activity (NFS-60 [19]): 2.44 ng/mL; Activity (HepG2 [20]): 1.28 ng/mL; Activity (NFS-60 [21]): Active; Activity (HepG2 [22]): Active; Activity (MCF7 [23]): 54.7%; Activity (MCF7 [24]): 1.96%; Activity (MCF7 [25]): 18.31%; Activity (NFS-60 [26]): 55.46%; Activity (HepG2 [27]): 57.37%; Activity (HepG2 [28]): 1.95%; Activity (HepG2 [29]): 19.9%; Activity (NFS-60 [30]): 18.965% |
